From ChEMBL document CHEMBL3259616, “New Ianthelliformisamine derivatives as antibiotic enhancers against resistant Gram-negative bacteria” (J Med Chem, 2014)
Converted amounts (≈) assume the structure as drawn. Values belong to the molecule of their own block, whether it stands above or below them.

Assays:
Klebsiella aerogenes [1] = test: Antibacterial activity against Enterobacter aerogenes EA289 assessed as inhibition of visible growth after 18 hrs incubation by standard broth dilution method; type: functional; conditions: EA289, 18 h
In short: (§1)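 Broth microdilution per CA-SFM: inoculum 10^5 CFU in 200 μL Mueller–Hinton broth with 2-fold serial dilutions of compound; MIC = lowest concentration with no visible growth after 18 h at 37 °C. Independently repeated at least three times. Strains kept at −80 °C in 15% glycerol and grown routinely in MH broth at 37 °C.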

Pseudomonas aeruginosa = test: Antibacterial activity against Pseudomonas aeruginosa PAO1 assessed as inhibition of visible growth after 18 hrs incubation by standard broth dilution method; type: functional; conditions: PAO1, 18 h; in short: as §1
Klebsiella pneumoniae [2] = test: Antibacterial activity against Klebsiella pneumoniae KPC2 ST258 assessed as inhibition of visible growth after 18 hrs incubation by standard broth dilution method; type: functional; conditions: KPC2, 18 h; in short: as §1
[3] = tested on: Pseudomonas aeruginosa PAO1; test: Inhibition of multidrug resistance efflux pump in Pseudomonas aeruginosa PAO1 assessed as dose required to restore 2 ug/ml cefepime-induced inhibition of visible growth after 18 hrs by standard broth dilution method
In short: (§2)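 Broth microdilution in MH broth, inoculum 10^5 CFU in 200 μL, 2-fold serial dilutions of derivative with fixed antibiotic (2 μg/mL). Lowest derivative concentration giving complete inhibition of visible growth after 18 h at 37 °C recorded. Antibiotics dissolved in DMSO. Independently repeated at least three times.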

Klebsiella pneumoniae [4] = test: Inhibition of multidrug resistance efflux pump in Klebsiella pneumoniae KPC2 ST258 assessed as dose required to restore 2 ug/ml doxycycline-induced inhibition of visible growth after 18 hrs by standard broth dilution method
In short: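 Broth microdilution in Mueller-Hinton broth, CA-SFM recommendations. Inoculum 10^5 CFU in 200 μL containing 2-fold serial dilutions of derivative plus doxycycline at 2 μg/mL, 37 °C for 18 h. Antibiotics dissolved in DMSO, up to 5% v/v. Repeated independently at least three times.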

[5] = Cytotoxicity against human fibroblasts assessed as decrease in cell viability after 24 hrs by WST-1 assay; type: cell-based; conditions: Fibroblast
In short: (§3)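 CHO-K1 (McCoy's 5A) and human fibroblasts (DMEM), both with 10% bovine calf serum, 2 mM glutamine, penicillin/streptomycin, 37 °C, 5% CO2. Seeded, left overnight, then exposed to various compound concentrations in triplicate for 24 h at 37 °C. Washed three times in PBS, 30 min in PBS with 10% WST-1, A450. Viability as % of medium-only control; IC50 by nonlinear regression.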

[6] = tested on: Pseudomonas aeruginosa PAO1; test: Inhibition of multidrug resistance efflux pump in Pseudomonas aeruginosa PAO1 assessed as dose required to restore 2 ug/ml chloramphenicol-induced inhibition of visible growth after 18 hrs by standard broth dilution method; in short: as §2
Staphylococcus aureus = test: Antibacterial activity against Staphylococcus aureus DSM799 assessed as inhibition of visible growth after 18 hrs incubation by standard broth dilution method; type: functional; conditions: DSM799, 18 h; in short: as §1
[7] = Cytotoxicity against CHOK1 cells assessed as decrease in cell viability after 24 hrs by WST-1 assay; type: cell-based; conditions: Cricetulus griseus, CHO-K1, 24 h; in short: as §3
[8] = tested on: Pseudomonas aeruginosa PAO1; test: Inhibition of multidrug resistance efflux pump in Pseudomonas aeruginosa PAO1 assessed as dose required to restore 2 ug/ml doxycycline-induced inhibition of visible growth after 18 hrs by standard broth dilution method; in short: as §2
Klebsiella aerogenes [9] = test: Inhibition of multidrug resistance efflux pump in Enterobacter aerogenes EA289 assessed as dose required to restore 2 ug/ml doxycycline-induced inhibition of visible growth after 18 hrs by standard broth dilution method; in short: as §2

MIC (Klebsiella aerogenes [1]): > 200 µM
MIC (Pseudomonas aeruginosa): > 200 µM
SMILES: O=C(N[C@H](CO)[C@H](O)c1ccc([N+](=O)[O-])cc1)C(Cl)Cl [CHLORAMPHENICOL]

SMILES: COc1c(Br)cc(/C=C/C(=O)NCCCNCCCNCCCNC(=O)/C=C/c2cc(Br)c(OC)c(Br)c2)cc1Br
MIC (Klebsiella pneumoniae [2]): 12.5 µM (≈ 10.3 µg/mL)
Activity [3]: 1.6 µM
Activity (Klebsiella pneumoniae [4]): 12.5 µM
IC50 [5]: 237 µM
Activity [6]: 12.5 µM
MIC (Klebsiella aerogenes [1]): 100 µM (≈ 82.4 µg/mL)
MIC (Staphylococcus aureus): 12.5 µM (≈ 10.3 µg/mL)
IC50 [7]: 663 µM
MIC (Pseudomonas aeruginosa): 25 µM (≈ 20.6 µg/mL)
Activity [8]: 3.12 µM
inhibition [8]: Dose-dependent effect
Activity (Klebsiella aerogenes [9]): 12.5 µM

MIC (Klebsiella aerogenes [1]): 52 µM (≈ 25 µg/mL)
MIC (Pseudomonas aeruginosa): 26 µM (≈ 12.5 µg/mL)
SMILES: CO/N=C(\C(=O)N[C@@H]1C(=O)N2C(C(=O)[O-])=C(C[N+]3(C)CCCC3)CS[C@H]12)c1csc(N)n1 [CEFEPIME]

SMILES: COc1c(Br)cc(/C=C/C(=O)NCCCCCN)cc1Br
MIC (Klebsiella pneumoniae [2]): > 200 µM
Activity (Klebsiella pneumoniae [4]): 6.25 µM
MIC (Klebsiella aerogenes [1]): > 200 µM
MIC (Staphylococcus aureus): > 200 µM
MIC (Pseudomonas aeruginosa): > 200 µM
Activity [8]: > 100 µM
inhibition [8]: Dose-dependent effect
Activity (Klebsiella aerogenes [9]): > 100 µM

SMILES: COc1c(Br)cc(/C=C/C(=O)NCCCNCCCCN)cc1Br.Cl.Cl
MIC (Klebsiella pneumoniae [2]): > 200 µM
Activity [3]: 0.8 µM
Activity (Klebsiella pneumoniae [4]): 3.12 µM
IC50 [5]: 129 µM
Activity [6]: 200 µM
MIC (Klebsiella aerogenes [1]): 100 µM
MIC (Staphylococcus aureus): > 200 µM
IC50 [7]: 1660 µM
MIC (Pseudomonas aeruginosa): > 200 µM
Activity [8]: 12.5 µM
inhibition [8]: Dose-dependent effect
Activity (Klebsiella aerogenes [9]): 25 µM

SMILES: COc1c(Br)cc(/C=C/C(=O)NCCNCCNCCNCCN)cc1Br
MIC (Klebsiella pneumoniae [2]): > 200 µM
Activity [3]: 6.25 µM
Activity (Klebsiella pneumoniae [4]): 3.12 µM
IC50 [5]: 237 µM
Activity [6]: 100 µM
MIC (Klebsiella aerogenes [1]): 200 µM (≈ 101 µg/mL)
MIC (Staphylococcus aureus): 50 µM (≈ 25.4 µg/mL)
IC50 [7]: 573 µM
MIC (Pseudomonas aeruginosa): 100 µM (≈ 50.7 µg/mL)
Activity [8]: 6.25 µM
inhibition [8]: Dose-dependent effect
Activity (Klebsiella aerogenes [9]): 12.5 µM

SMILES: COc1c(Br)cc(/C=C/C(=O)NCCCN2CCCC2)cc1Br
MIC (Klebsiella pneumoniae [2]): > 200 µM
Activity (Klebsiella pneumoniae [4]): >100 µM
MIC (Klebsiella aerogenes [1]): > 200 µM
MIC (Staphylococcus aureus): > 200 µM
MIC (Pseudomonas aeruginosa): > 200 µM
Activity [8]: 25 µM
inhibition [8]: Dose-dependent effect
Activity (Klebsiella aerogenes [9]): > 100 µM

SMILES: COc1c(Br)cc(/C=C/C(=O)NCCNCCNCCN)cc1Br
MIC (Klebsiella pneumoniae [2]): > 200 µM
Activity (Klebsiella pneumoniae [4]): >100 µM
MIC (Klebsiella aerogenes [1]): > 200 µM
MIC (Staphylococcus aureus): > 200 µM
MIC (Pseudomonas aeruginosa): > 200 µM
Activity [8]: > 100 µM
inhibition [8]: Dose-dependent effect
Activity (Klebsiella aerogenes [9]): > 100 µM

SMILES: COc1c(Br)cc(/C=C/C(=O)NCCCCNCCCN)cc1Br.Cl.Cl
MIC (Klebsiella pneumoniae [2]): > 200 µM
Activity [3]: 3.12 µM
Activity (Klebsiella pneumoniae [4]): 3.12 µM
IC50 [5]: 33 µM
Activity [6]: 100 µM
MIC (Klebsiella aerogenes [1]): > 200 µM
MIC (Staphylococcus aureus): 200 µM
IC50 [7]: 108 µM
MIC (Pseudomonas aeruginosa): 200 µM
Activity [8]: 3.12 µM
inhibition [8]: Dose-dependent effect
Activity (Klebsiella aerogenes [9]): 6.25 µM

SMILES: COc1c(Br)cc(/C=C/C(=O)NCCCCN)cc1Br
MIC (Klebsiella pneumoniae [2]): > 200 µM
Activity (Klebsiella pneumoniae [4]): >100 µM
MIC (Klebsiella aerogenes [1]): > 200 µM
MIC (Staphylococcus aureus): > 200 µM
MIC (Pseudomonas aeruginosa): > 200 µM
Activity [8]: > 100 µM
inhibition [8]: Dose-dependent effect
Activity (Klebsiella aerogenes [9]): > 100 µM
